According to ChEMBL document CHEMBL4422685, “Design, synthesis and evaluation of a series of 5-methoxy-2,3-naphthalimide derivatives as AcrB inhibitors for the reversal of bacterial resistance” (Bioorg Med Chem Lett, 2019):

Legend:
Escherichia coli [1] = experiment: Toxicity against wild-type drug-resistant Escherichia coli […] at 128 ug/ml; assay type: organism-based; details: in vivo
In short: (§1)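 MIC determination against wild-type resistant E. coli BW25113 and an isogenic acrB-deleted strain; highest concentration tested 128 mg/L.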

Escherichia coli [2] = experiment: Toxicity against AcrB deficient Escherichia coli AcrB lacking at 128 ug/ml; assay type: organism-based; details: in vivo; in short: as §1
[3] = target: T1, Multidrug efflux pump subunit AcrB (Escherichia coli (strain K12)) (UniProt P31224); experiment: Inhibition of AcrB in wild-type drug-resistant Escherichia coli […] assessed as potentiation of chloramphenicol-induced antimicrobial activity by measuring chloramphenicol MIC at 8 ug/ml by checkerboard titration method (Rvb =16 ug/ml)
T1 sequence (whole entry): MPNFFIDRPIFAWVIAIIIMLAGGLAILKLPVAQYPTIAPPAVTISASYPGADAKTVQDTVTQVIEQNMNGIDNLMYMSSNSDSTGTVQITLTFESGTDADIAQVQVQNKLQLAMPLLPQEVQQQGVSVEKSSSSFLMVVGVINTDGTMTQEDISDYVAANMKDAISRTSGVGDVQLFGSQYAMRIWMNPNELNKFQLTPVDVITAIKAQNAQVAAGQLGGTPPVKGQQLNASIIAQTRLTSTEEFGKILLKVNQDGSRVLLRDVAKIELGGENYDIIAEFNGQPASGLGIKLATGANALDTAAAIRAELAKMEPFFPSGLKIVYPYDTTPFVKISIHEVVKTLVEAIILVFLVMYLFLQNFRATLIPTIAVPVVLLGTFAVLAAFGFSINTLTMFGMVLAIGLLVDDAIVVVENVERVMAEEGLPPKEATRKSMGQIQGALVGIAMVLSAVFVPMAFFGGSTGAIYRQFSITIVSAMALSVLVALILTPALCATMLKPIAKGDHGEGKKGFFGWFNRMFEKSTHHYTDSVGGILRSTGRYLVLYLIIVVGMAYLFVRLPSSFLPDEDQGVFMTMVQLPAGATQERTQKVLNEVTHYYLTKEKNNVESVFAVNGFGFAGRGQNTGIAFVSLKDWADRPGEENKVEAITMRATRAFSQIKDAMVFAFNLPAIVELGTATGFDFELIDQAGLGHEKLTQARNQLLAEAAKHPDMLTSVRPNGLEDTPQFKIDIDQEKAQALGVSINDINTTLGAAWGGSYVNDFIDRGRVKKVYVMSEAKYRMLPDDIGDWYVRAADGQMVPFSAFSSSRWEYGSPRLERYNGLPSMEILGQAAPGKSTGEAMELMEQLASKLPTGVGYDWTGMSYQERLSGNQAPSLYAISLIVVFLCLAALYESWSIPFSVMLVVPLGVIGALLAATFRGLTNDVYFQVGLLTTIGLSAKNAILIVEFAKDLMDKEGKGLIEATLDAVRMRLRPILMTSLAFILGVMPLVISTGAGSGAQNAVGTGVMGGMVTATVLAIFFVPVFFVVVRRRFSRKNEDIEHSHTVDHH

[4] = target: T1, Multidrug efflux pump subunit AcrB (Escherichia coli (strain K12)); experiment: Inhibition of AcrB in wild-type drug-resistant Escherichia coli […] assessed as potentiation of chloramphenicol-induced antimicrobial activity by measuring chloramphenicol MIC at 32 ug/ml by checkerboard titration method (Rvb =16 ug/ml)
[5] = target: T1, Multidrug efflux pump subunit AcrB (Escherichia coli (strain K12)); experiment: Inhibition of AcrB in wild-type drug-resistant Escherichia coli […] assessed as potentiation of chloramphenicol-induced antimicrobial activity by measuring chloramphenicol MIC at 64 ug/ml by checkerboard titration method (Rvb =16 ug/ml)
[6] = target: T1, Multidrug efflux pump subunit AcrB (Escherichia coli (strain K12)); experiment: Inhibition of AcrB in wild-type drug-resistant Escherichia coli […] assessed as potentiation of chloramphenicol-induced antimicrobial activity by measuring chloramphenicol MIC at 128 ug/ml by checkerboard titration method (Rvb =16 ug/ml)
[7] = target: T1, Multidrug efflux pump subunit AcrB (Escherichia coli (strain K12)); experiment: Inhibition of AcrB in wild-type drug-resistant Escherichia coli […] assessed as potentiation of erythromycin-induced antimicrobial activity by measuring erythromycin MIC at 8 ug/ml by checkerboard titration method (reference value: 64 ug/ml)
[8] = target: T1, Multidrug efflux pump subunit AcrB (Escherichia coli (strain K12)); experiment: Inhibition of AcrB in wild-type drug-resistant Escherichia coli […] assessed as potentiation of erythromycin-induced antimicrobial activity by measuring erythromycin MIC at 16 ug/ml by checkerboard titration method (reference value: 64 ug/ml)
[9] = target: T1, Multidrug efflux pump subunit AcrB (Escherichia coli (strain K12)); experiment: Inhibition of AcrB in wild-type drug-resistant Escherichia coli […] assessed as potentiation of erythromycin-induced antimicrobial activity by measuring erythromycin MIC at 32 ug/ml by checkerboard titration method (reference value: 64 ug/ml)
[10] = target: T1, Multidrug efflux pump subunit AcrB (Escherichia coli (strain K12)); experiment: Inhibition of AcrB in wild-type drug-resistant Escherichia coli […] assessed as potentiation of erythromycin-induced antimicrobial activity by measuring erythromycin MIC at 64 ug/ml by checkerboard titration method (reference value: 64 ug/ml)
[11] = target: T1, Multidrug efflux pump subunit AcrB (Escherichia coli (strain K12)); experiment: Inhibition of AcrB in wild-type drug-resistant Escherichia coli […] assessed as potentiation of tetraphenyl phosphonium chloride-induced antimicrobial activity by measuring tetraphenyl phosphonium chloride MIC at 8 ug/ml by checkerboard titration method (reference value: 1024 ug/ml)
[12] = target: T1, Multidrug efflux pump subunit AcrB (Escherichia coli (strain K12)); experiment: Inhibition of AcrB in wild-type drug-resistant Escherichia coli […] assessed as potentiation of tetraphenyl phosphonium chloride-induced antimicrobial activity by measuring tetraphenyl phosphonium chloride MIC at 32 ug/ml by checkerboard titration method (reference value: 1024 ug/ml)
[13] = target: T1, Multidrug efflux pump subunit AcrB (Escherichia coli (strain K12)); experiment: Inhibition of AcrB in wild-type drug-resistant Escherichia coli […] assessed as potentiation of tetraphenyl phosphonium chloride-induced antimicrobial activity by measuring tetraphenyl phosphonium chloride MIC at 64 ug/ml by checkerboard titration method (reference value: 1024 ug/ml)
[14] = target: T1, Multidrug efflux pump subunit AcrB (Escherichia coli (strain K12)); experiment: Inhibition of AcrB in wild-type drug-resistant Escherichia coli […] assessed as potentiation of levofloxacin-induced antimicrobial activity by measuring levofloxacin MIC at 8 ug/ml by checkerboard titration method (reference value: 0.063 ug/ml)
[15] = target: T1, Multidrug efflux pump subunit AcrB (Escherichia coli (strain K12)); experiment: Inhibition of AcrB in wild-type drug-resistant Escherichia coli […] assessed as potentiation of levofloxacin-induced antimicrobial activity by measuring levofloxacin MIC at 16 ug/ml by checkerboard titration method (reference value: 0.063 ug/ml)
[16] = target: T1, Multidrug efflux pump subunit AcrB (Escherichia coli (strain K12)); experiment: Inhibition of AcrB in wild-type drug-resistant Escherichia coli […] assessed as potentiation of levofloxacin-induced antimicrobial activity by measuring levofloxacin MIC at 32 ug/ml by checkerboard titration method (reference value: 0.063 ug/ml)
[17] = target: T1, Multidrug efflux pump subunit AcrB (Escherichia coli (strain K12)); experiment: Inhibition of AcrB in wild-type drug-resistant Escherichia coli […] assessed as potentiation of levofloxacin-induced antimicrobial activity by measuring levofloxacin MIC at 128 ug/ml by checkerboard titration method (reference value: 0.063 ug/ml)
Escherichia coli [18] = experiment: Induction of Escherichia coli outer membrane permeabilization assessed as increase in nitrocefin hydrolysis at 128 ug/ml by spectroscopic method; assay type: organism-based

SMILES | Activity (Escherichia coli [1]) | Activity (Escherichia coli [2]) | MIC [3] [µg/mL] | MIC [4] [µg/mL] | MIC [5] [µg/mL] | MIC [6] [µg/mL] | MIC [7] [µg/mL] | MIC [8] [µg/mL] | MIC [9] [µg/mL] | MIC [10] [µg/mL] | MIC [11] [µg/mL] | MIC [12] [µg/mL] | MIC [13] [µg/mL] | MIC [14] [µg/mL] | MIC [15] [µg/mL] | MIC [16] [µg/mL] | MIC [17] [µg/mL] | Activity (Escherichia coli [18])
COc1ccccc1CN1C(=O)c2cc3cccc(OC)c3cc2C1=O | Non-Toxic | Non-Toxic | 16 | 16 | 16 | 16 | 64 | 64 | 64 | 64 | 1020 | 1020 | 1020 | 0.016 | 0.0039 | 0.0039 | 0.0019 | Non-Toxic
COc1ccc(CN2C(=O)c3cc4cccc(OC)c4cc3C2=O)cc1 | Non-Toxic | Non-Toxic | 16 | 16 | 16 | 16 | 64 | 32 | 32 | 32 | 1020 | 1020 | 1020 | 0.063 | 0.063 | 0.063 | 0.063 | 
CCc1ccccc1N1C(=O)c2cc3cccc(OC)c3cc2C1=O | Non-Toxic | Non-Toxic | 16 | 16 | 16 | 8 | 64 | 64 | 64 | 64 | 1020 | 1020 | 1020 | 0.063 | 0.063 | 0.0313 | 0.0313 | Non-Toxic
CCCCCN1C(=O)c2cc3cccc(OC)c3cc2C1=O | Non-Toxic | Non-Toxic | 16 | 8 | 8 | 4 | 64 | 64 | 32 | 32 | 1020 | 1020 | 1020 | 0.063 | 0.063 | 0.063 | 0.0313 | Non-Toxic
COc1cccc2cc3c(cc12)C(=O)N(C1CCCC1)C3=O | Non-Toxic | Non-Toxic | 16 | 16 | 16 | 16 | 64 | 64 | 32 | 16 | 1020 | 1020 | 1020 | 0.063 | 0.063 | 0.063 | 0.063 | Non-Toxic
